Assay: Inhibition of Saccharomyces cerevisiae alpha-glucosidase using p-nitrophenyl-alpha-D-glucopyranoside as substrate after 30 mins
Summary of the method: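 Reaction started by adding 3 mM p-nitrophenyl-α-D-glucopyranoside and 0.2 U/mL α-glucosidase (both stock concentrations) in 0.01 M phosphate buffer, pH 7.0, to the sample solution. Incubated at 37 °C for 30 min, then stopped with 0.1 M Na2CO3. Activity read as absorbance at 401 nm. IC50 is the concentration giving 50% inhibition of enzyme activity. Acarbose was the positive control.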

Structure (SMILES) | IC50
COc1cc2c(cc1O)C1c3cc(O)c(O)cc3C(=O)C(C2)C1CO (stereo unspecified) | 135 µM
C[C@H]1O[C@H](O[C@H]2[C@H](O)[C@@H](O)[C@@H](O[C@H]3[C@H](O)[C@@H](O)C(O)O[C@@H]3CO)O[C@@H]2CO)[C@H](O)[C@@H](O)[C@@H]1N[C@H]1C=C(CO)[C@@H](O)[C@H](O)[C@H]1O (stereo partly specified) [ACARBOSE] | 215 µM
COc1cc(C[C@H]2COC(=O)[C@@H]2Cc2ccc(O)c(OC)c2)ccc1O [MATAIRESINOL] | 175 µM
COc1cc([C@H]2c3cc(O)c(OC)cc3C[C@H]3C(=O)OC[C@H]23)ccc1O [ALPHA-CONIDENDRIN] | 194 µM
COc1cc([C@@H](OC)[C@@H]2CO[C@H](c3ccc(O)c(OC)c3)[C@@H]2CO)ccc1O (relative stereo) | 170 µM

Second part, the compound after the results:

IC50 | Structure (SMILES)
38.8 µM | COc1cc([C@H]2c3cc(O)c(OC)cc3C[C@H]3[C@@H](OC)OC[C@H]23)ccc1O
35.3 µM | COc1cc([C@H]2c3cc(O)c(OC)cc3C[C@H]3[C@H](OC)OC[C@H]23)ccc1O
52.2 µM | COc1cc2c(cc1O)C1c3cc(OC)c(O)cc3C(=O)C(C2)C1CO (stereo unspecified)
42.9 µM | COc1cc([C@H]2OC[C@@H]([C@@H](OC)c3ccc(O)c(OC)c3)[C@H]2CO)ccc1O (relative stereo)
79.1 µM | COc1cc(C[C@H]2C(=O)OC[C@@H]2C(=O)c2ccc(O)c(OC)c2)ccc1O
133 µM | COc1cc(C[C@H]2[C@@H](OC)OC[C@@H]2[C@H](OC)c2ccc(O)c(OC)c2)ccc1O

Reference: ChEMBL document CHEMBL4190207, “Lignans from the Roots of Taxus wallichiana and Their α-Glucosidase Inhibitory Activities” (J Nat Prod, 2017)
